Results as given in ChEMBL document CHEMBL1932986, “Synthesis and in vitro antimycobacterial activity of compounds derived from (R)- and (S)-2-amino-1-butanol - The crucial role of the configuration” (Eur J Med Chem, 2012).
Calls of active or inactive are those of the source.

Key:
Assay type in all cases: functional
Penicillium chrysogenum = assay: Antifungal activity against Penicillium chrysogenum CECT 2802 at 50 mg/ml after 72 hrs by agar diffusion test
Summary of the method: (§1)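 Agar diffusion: yeasts grown on yeast peptone dextrose agar and fungi on potato dextrose agar. Wells are filled with […] of compound solution in DMSO at various concentrations, and the clear-zone diameter is measured. Bracketed values give the lowest concentration (mg/ml) that produces a zone >11 mm. A first screen is run at 50 mg/ml.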

Priestia megaterium = assay: Antibacterial activity against Bacillus megaterium NRRL 1353895 at 50 mg/ml after 24 hrs by agar diffusion test; settings: for zone of inhibition at 50000 µg/mL: NRRL 1353895, 24 h, read-out: DIZ
Summary of the method: (§2)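 Agar diffusion: wells in agar filled with […] DMSO solution of compound at various concentrations; diameter of clear zone around application point measured. Bacteria grown 24 h at 37 °C on nutrient agar. Compounds first screened at 50 mg/ml; those active then tested at lower concentrations. Bracketed value = lowest concentration (mg/ml) giving zone >11 mm, reported only if activity retained at ≤1.25 mg/ml.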

Bacillus mycoides = assay: Antibacterial activity against Bacillus mycoides DSMZ 274 at 50 mg/ml after 24 hrs by agar diffusion test; settings: for zone of inhibition at 50000 µg/mL: DSMZ 274, 24 h, read-out: DIZ; summary of the method: as §2
[1] = test system: Mycobacterium tuberculosis; assay: Antimycobacterial activity against Mycobacterium tuberculosis H37Rv after 45 days
Summary of the method: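 Canetti proportion method. Compound in DMSO is added to Löwenstein–Jensen egg medium before coagulation (30 min, 85 °C), tested at three levels plus a lower one where needed. Tubes are inoculated with H37Rv at 10⁵ cells/ml and incubated 45 days at 37 °C. Colony counts versus drug-free control give percentage inhibition.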

Micrococcus luteus [2] = assay: Antibacterial activity against Micrococcus luteus ATCC 9631 at 50 mg/ml after 24 hrs by agar diffusion test; settings: for zone of inhibition at 50000 µg/mL: ATCC 9631, 24 h, read-out: DIZ; summary of the method: as §2
Candida tropicalis = assay: Antifungal activity against Candida tropicalis ATCC 20336 at 50 mg/ml after 72 hrs by agar diffusion test; summary of the method: as §1
Staphylococcus aureus = assay: Antibacterial activity against Staphylococcus aureus NRRL B 313 at 50 mg/ml after 24 hrs by agar diffusion test; settings: for zone of inhibition at 50000 µg/mL: NRRL B 313, 24 h, read-out: DIZ
Summary of the method: (§3)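 Agar diffusion: bacteria grown 24 h at 37 °C on nutrient agar. Wells in the agar are filled with […] of compound solution in DMSO at various concentrations. The diameter of the clear zone around the application point is measured. Bracketed values give the lowest concentration (mg/ml) that produces a zone >11 mm. A first screen is run at 50 mg/ml.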

Escherichia coli = assay: Antibacterial activity against Escherichia coli ATCC 8739 at 50 mg/ml after 24 hrs by agar diffusion test; summary of the method: as §2
Bacillus cereus = assay: Antibacterial activity against Bacillus cereus ATCC 11778 at 50 mg/ml after 24 hrs by agar diffusion test; settings: for zone of inhibition at 50000 µg/mL: ATCC 11778, 24 h, read-out: DIZ; summary of the method: as §2
Bacillus subtilis = assay: Antibacterial activity against Bacillus subtilis ATCC 6633 at 50 mg/ml after 24 hrs by agar diffusion test; settings: for zone of inhibition at 50000 µg/mL: ATCC 6633, 24 h, read-out: DIZ; summary of the method: as §2
Bacillus = assay: Antibacterial activity against Bacillus idosus B 241 at 50 mg/ml after 24 hrs by agar diffusion test; settings: for zone of inhibition at 50000 µg/mL: B 241, 24 h, read-out: DIZ; summary of the method: as §2
Saccharomyces cerevisiae = assay: Antifungal activity against Saccharomyces cerevisiae ATCC 9763 at 50 mg/ml after 72 hrs by agar diffusion test; summary of the method: as §1
Acinetobacter johnsonii = assay: Antibacterial activity against Acinetobacter johnsonii ATCC 17909 at 50 mg/ml after 24 hrs by agar diffusion test; settings: for zone of inhibition at 50000 µg/mL: ATCC 17909, 24 h, read-out: DIZ; summary of the method: as §2
Micrococcus luteus [3] = assay: Antibacterial activity against Sarcina lutea ATCC 9341 at 50 mg/ml after 24 hrs by agar diffusion test; settings: for zone of inhibition at 50000 µg/mL: ATCC 9341, 24 h, read-out: DIZ; summary of the method: as §3

CC[C@H](CO)Nc1ncccn1
> 29.9 µM: MIC [1]
12 mm: zone of inhibition at 50000 µg/mL (Bacillus cereus)
inactive: diameter of the inhibition zone (DIZ) (Penicillium chrysogenum) | diameter of the inhibition zone (DIZ) (Priestia megaterium) | diameter of the inhibition zone (DIZ) (Bacillus mycoides) | diameter of the inhibition zone (DIZ) (Micrococcus luteus [2]) | diameter of the inhibition zone (DIZ) (Candida tropicalis) | diameter of the inhibition zone (DIZ) (Staphylococcus aureus) | diameter of the inhibition zone (DIZ) (Escherichia coli) | diameter of the inhibition zone (DIZ) (Bacillus subtilis) | diameter of the inhibition zone (DIZ) (Bacillus) | diameter of the inhibition zone (DIZ) (Saccharomyces cerevisiae) | diameter of the inhibition zone (DIZ) (Acinetobacter johnsonii) | diameter of the inhibition zone (DIZ) (Micrococcus luteus [3])

CC[C@H](CO)NC(=O)c1ccccc1Br
> 18.4 µM: MIC [1]
inactive: diameter of the inhibition zone (DIZ) (Penicillium chrysogenum) | diameter of the inhibition zone (DIZ) (Priestia megaterium) | diameter of the inhibition zone (DIZ) (Bacillus mycoides) | diameter of the inhibition zone (DIZ) (Micrococcus luteus [2]) | diameter of the inhibition zone (DIZ) (Candida tropicalis) | diameter of the inhibition zone (DIZ) (Staphylococcus aureus) | diameter of the inhibition zone (DIZ) (Bacillus cereus) | diameter of the inhibition zone (DIZ) (Bacillus subtilis) | diameter of the inhibition zone (DIZ) (Bacillus) | diameter of the inhibition zone (DIZ) (Saccharomyces cerevisiae) | diameter of the inhibition zone (DIZ) (Acinetobacter johnsonii) | diameter of the inhibition zone (DIZ) (Micrococcus luteus [3])

CC[C@H](CO)N(Cc1cc2c(cc1Cl)OCO2)Cc1cc2c(cc1Cl)OCO2
10 mm: zone of inhibition at 50000 µg/mL (Priestia megaterium) | zone of inhibition at 50000 µg/mL (Micrococcus luteus [3])
inactive: diameter of the inhibition zone (DIZ) (Penicillium chrysogenum) | diameter of the inhibition zone (DIZ) (Bacillus mycoides) | diameter of the inhibition zone (DIZ) (Candida tropicalis) | diameter of the inhibition zone (DIZ) (Staphylococcus aureus) | diameter of the inhibition zone (DIZ) (Escherichia coli) | diameter of the inhibition zone (DIZ) (Bacillus cereus) | diameter of the inhibition zone (DIZ) (Bacillus subtilis) | diameter of the inhibition zone (DIZ) (Bacillus) | diameter of the inhibition zone (DIZ) (Saccharomyces cerevisiae) | diameter of the inhibition zone (DIZ) (Acinetobacter johnsonii)
> 11.7 µM: MIC [1]

CC[C@H](CO)N1C(=O)c2cccc3c(Br)ccc(c23)C1=O
inactive: diameter of the inhibition zone (DIZ) (Penicillium chrysogenum) | diameter of the inhibition zone (DIZ) (Priestia megaterium) | diameter of the inhibition zone (DIZ) (Bacillus mycoides) | diameter of the inhibition zone (DIZ) (Micrococcus luteus [2]) | diameter of the inhibition zone (DIZ) (Candida tropicalis) | diameter of the inhibition zone (DIZ) (Staphylococcus aureus) | diameter of the inhibition zone (DIZ) (Bacillus subtilis) | diameter of the inhibition zone (DIZ) (Bacillus) | diameter of the inhibition zone (DIZ) (Saccharomyces cerevisiae) | diameter of the inhibition zone (DIZ) (Acinetobacter johnsonii)
> 14.4 µM: MIC [1]

CC[C@H](CO)NCc1ccccc1OC
13 mm: zone of inhibition at 50000 µg/mL (Bacillus cereus)
15 mm: zone of inhibition at 50000 µg/mL (Bacillus)
16 mm: zone of inhibition at 50000 µg/mL (Saccharomyces cerevisiae; ATCC 9763, 72 h, read-out: DIZ)
11 mm: zone of inhibition at 50000 µg/mL (Priestia megaterium) | zone of inhibition at 50000 µg/mL (Bacillus mycoides) | zone of inhibition at 50000 µg/mL (Micrococcus luteus [2])
> 23.9 µM: MIC [1]
10 mm: zone of inhibition at 50000 µg/mL (Staphylococcus aureus) | zone of inhibition at 50000 µg/mL (Bacillus subtilis) | zone of inhibition at 50000 µg/mL (Acinetobacter johnsonii)
inactive: diameter of the inhibition zone (DIZ) (Penicillium chrysogenum) | diameter of the inhibition zone (DIZ) (Candida tropicalis) | diameter of the inhibition zone (DIZ) (Escherichia coli)

CC[C@H](CO)NS(=O)(=O)c1ccc(NC(C)=O)cc1
inactive: diameter of the inhibition zone (DIZ) (Priestia megaterium) | diameter of the inhibition zone (DIZ) (Bacillus mycoides) | diameter of the inhibition zone (DIZ) (Micrococcus luteus [2]) | diameter of the inhibition zone (DIZ) (Candida tropicalis) | diameter of the inhibition zone (DIZ) (Staphylococcus aureus) | diameter of the inhibition zone (DIZ) (Escherichia coli) | diameter of the inhibition zone (DIZ) (Bacillus cereus) | diameter of the inhibition zone (DIZ) (Bacillus subtilis) | diameter of the inhibition zone (DIZ) (Bacillus) | diameter of the inhibition zone (DIZ) (Saccharomyces cerevisiae) | diameter of the inhibition zone (DIZ) (Acinetobacter johnsonii) | diameter of the inhibition zone (DIZ) (Micrococcus luteus [3])
> 17.5 µM: MIC [1]

CC[C@H](CO)NCc1ccnc2ccccc12
20 mm: zone of inhibition at 50000 µg/mL (Penicillium chrysogenum; CECT 2802, 72 h, read-out: DIZ) | zone of inhibition at 50000 µg/mL (Escherichia coli; ATCC 8739, 24 h, read-out: DIZ)
12 mm: zone of inhibition at 50000 µg/mL (Bacillus)
10 mm: zone of inhibition at 50000 µg/mL (Micrococcus luteus [2]) | zone of inhibition at 50000 µg/mL (Bacillus subtilis)
21.7 µM: MIC [1]
16 mm: zone of inhibition at 50000 µg/mL (Bacillus mycoides)
14 mm: zone of inhibition at 50000 µg/mL (Staphylococcus aureus)
11 mm: zone of inhibition at 50000 µg/mL (Priestia megaterium)
13 mm: zone of inhibition at 50000 µg/mL (Bacillus cereus) | zone of inhibition at 50000 µg/mL (Acinetobacter johnsonii) | zone of inhibition at 50000 µg/mL (Micrococcus luteus [3])
